# Source: PubChem (The Scripps Research Institute Molecular Screening Center)
# HTR1E antagonist: 5-HT1E (human) receptor antagonism. CHO 5-HT1E Ga15 NFAT-bla reporter, FRET, antagonist. P28566. hit rate 0.99% among 65,000. AID 571. inhibition, % at 6 µM;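 active = inhibition above a set limit, the mean inhibition across every tested compound plus 3 SD, cut at about 29% in these data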;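 note: signal is the 460 over 535 nm emission ratio of beta-lactamase substrate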
# Target sequence (P28566 whole entry, looked up): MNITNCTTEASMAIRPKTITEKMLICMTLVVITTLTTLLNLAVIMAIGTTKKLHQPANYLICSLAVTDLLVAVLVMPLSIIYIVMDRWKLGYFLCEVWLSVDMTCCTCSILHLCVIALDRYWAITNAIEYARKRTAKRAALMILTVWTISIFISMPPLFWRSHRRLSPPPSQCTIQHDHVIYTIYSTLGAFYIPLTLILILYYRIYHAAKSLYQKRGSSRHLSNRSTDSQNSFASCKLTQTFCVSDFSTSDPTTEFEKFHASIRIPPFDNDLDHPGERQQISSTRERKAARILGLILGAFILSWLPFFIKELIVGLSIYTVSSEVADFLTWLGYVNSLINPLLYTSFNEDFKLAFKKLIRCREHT
# 5HT1a ag: agonists of human 5-HT1a serotonin receptor; CHO 5-HT1a Ga15 NFAT-bla reporter, FRET ratio; 0% basal, 100% maximal reference agonist; activation, % at 10 µM; hit rate 0.56% among 65,000; AID 567;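 active = activation above the screen-wide mean activation plus 3 SD, cut at about 19% in these data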
# 5HT1a antag: 5-HT1a (human) receptor antagonism. CHO 5-HT1a Ga15 NFAT-bla reporter, antagonist mode. inhibition, % at 10 µM. hit rate 0.68% among 62,000. AID 612;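 active = inhibition above the mean of all tested compounds plus 3 SD, cut at about 43% in these data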;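 note: receptor stimulated by 5-CT agonist at 100 nM near EC80; beta-lactamase reporter measured by ratiometric fluorescence of a cleavable substrate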
# HTR1E agonist: 5-HT1E (human) receptor agonism; P28566; CHO 5-HT1E Ga15 NFAT-bla reporter, FRET; 0% DMSO wells, 100% control agonist wells; activation, % at 6 µM; hit rate 0.69% among 65,000; AID 574;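 active = activation above a set limit, the screen-wide mean activation plus 3 SD, cut at about 8.5% in these data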
# S1P1 ag pot: S1P1 (human) agonism or agonism potentiation. S1P1 CRE-bla cells, forskolin, beta-lactamase FRET, potentiator mode; S1P1 agonist co-added at EC20, 2 nM; 100% = saturating reference agonist, 0% = basal. P21453. hit rate 0.57% among 56,000. activation, % at 9.5 µM. AID 449;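 active = activation above a cutoff set at the mean activation of all tested compounds plus 3 SD, cut at about 54% in these data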;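 note: forskolin at 4 µM as EC80 and the EC20 agonist is SEW2871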
# S1P3 ag: S1P3 (human) receptor agonism; activation, % at 4.5 µM; S1P3 NFAT-BLA reporter cells, FRET ratio; relative to 1 µM S1P, basal subtracted; Q99500; hit rate 0.1% among 60,000;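 active = activation above the screen-wide mean plus 3 SD, cut at about 4.5% in these data, passing the limit was not always enough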
#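 material = human S1P3 NFAT-BLA reporter CHO cells | schedule = 4 h compound at 37 °C, 2 h substrate at RT | measured by = fluorescent BLA substrate, ex 405 nm, em 460/535 nm ratio | controls = 1 µM S1P reference | replication = primary once, confirmation triplicate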
# A number is an active result; - = inactive; . = no result shown. Compounds with a hit are over-represented: about 3% of the library has one in this group of screens.
SMILES,HTR1E antagonist,5HT1a ag,5HT1a antag,HTR1E agonist,S1P1 ag pot,S1P3 ag
Cc1ccc(F)c(NC(=O)C2CCCCC2C(=O)O)c1 (stereo not drawn),-,-,-,-,-,-
CCOC(=O)c1nnn(-c2nonc2N)c1COc1cc(C)c(Cl)c(C)c1,-,-,48.6,-,-,-
CCOC(=O)c1c(NC(=O)CSc2nnc(-c3cccnc3)o2)sc(C(C)=O)c1C,30.4,-,-,-,-,-
CCN(CC(=O)NCc1ccc(F)cc1)CC(O)COCc1cccc(OC)c1 (stereo not drawn),-,-,-,-,-,-
COc1ccc(C(C)C)cc1S(=O)(=O)NCc1ccccn1,-,-,-,-,-,-
CC(CN1CCCCC1)OC(=O)c1cc2ccccc2o1 (stereo not drawn),-,46,-,-,-,-
COCCOC(=O)c1[nH]c2c(c1C)C(=O)CC(c1ccco1)C2 (stereo not drawn),35,-,-,-,-,-
CCOC(=O)C(C(=O)OCC)c1cc(Br)c2noc3c2c1C(=O)c1ccccc1-3,32.3,-,47.9,-,.,.
Nc1nnnn1/N=C/C(Br)=C/c1ccccc1,48,-,85,-,-,-
Cc1nc(C)c(C(=O)C2=C(O)C(=O)N(CCCn3ccnc3)C2c2ccc(Cl)cc2)s1 (stereo not drawn),-,-,-,-,-,-
CCCCNC(=O)c1c(N)n(/N=C/c2ccccn2)c2nc3ccccc3nc12,-,-,-,-,.,.
COC(=O)CN(Cc1ccccc1)S(=O)(=O)c1ccc(OC)c(OC)c1,-,-,-,-,-,-
CN(C)CCN(Cc1ccccc1)c1ccnc(N(C)C)c1C#N,-,-,-,21,.,-
CCOC(=O)CCc1c(C)c2ccc(O)cc2oc1=O,-,-,-,-,.,-
COc1cccc(NC(=O)CCN2CCC(C(N)=O)CC2)c1,-,-,-,-,-,-
Nc1nc(-c2ccccc2)cc(-c2ccccc2O)n1,-,-,57,-,-,-
CC(=O)Nc1ccccc1Sc1ccccc1,32,-,-,-,-,-
CC(C)N(C(=O)COc1ccc(Br)cc1Cl)C(C)C,-,-,-,-,-,-
COc1c2c(nc3occc13)C(CCC(C)(C)O)(OC)C(O)CC2 (stereo not drawn),-,-,-,26,-,-
Cc1nnc2ccc(Oc3ccc(-c4ccccc4)cc3)nn12,-,-,-,-,68,-
Cc1cc(C(=O)N2CCN(C(c3ccccc3)c3ccccc3)CC2)on1,-,-,-,-,87.5,-
COCc1c(C(=O)OCC(=O)c2c(N)n(CC(C)C)c(=O)n(C)c2=O)oc2ccccc12,-,-,-,-,-,-
COc1ccc(C2C3=C(CCCC3=O)Nc3nc(C(F)(F)F)nn32)c(OC)c1OC (stereo not drawn),-,-,-,-,-,-
Cc1cc(=O)oc2cc(OCC(=O)N3CCCC(C)C3)ccc12 (stereo not drawn),-,-,-,-,-,-
COCCN1CCN(c2c(C)c(C)nc3cc(-c4cccc(OC)c4)nn23)CC1,-,-,-,-,.,.
SMILES,HTR1E antagonist,5HT1a ag,5HT1a antag,HTR1E agonist,S1P1 ag pot,S1P3 ag
Cc1ccc2cc(C#N)c(NCc3ccco3)nc2c1,-,-,-,-,-,-
CCOc1ccc(C2CC(=O)NC(SCC(=O)OC)=C2C#N)cc1 (stereo not drawn),-,-,-,-,-,-
Nc1nnnn1/N=C/C=C/c1ccccc1,-,-,-,-,-,-
Fc1cccc(-c2cc3nc4c(c(N5CCC6(CC5)OCCO6)n3n2)CCCC4)c1,-,-,-,-,.,.
Cc1c(C(=O)OCC(=O)c2c(N)n(CC(C)C)c(=O)n(C)c2=O)oc2ccccc12,-,-,43,-,-,-
C=C(C)C1Cc2nc(N)nc(C)c2C1 (stereo not drawn),-,-,-,-,-,-
COc1ccccc1NC(=O)NCc1ccc2c(c1)OCO2,-,-,-,-,-,-
Cc1ccc(N(CC(=O)NCc2ccc3c(c2)OCO3)S(=O)(=O)c2c(C)noc2C)cc1,-,-,-,-,-,-
c1coc(CNc2ncnc3c2oc2ccccc23)c1,-,-,-,-,-,-
CC(C)(CC(=O)N1CCN(c2ccc(Cl)cc2)CC1)CC1=NS(=O)(=O)c2ccccc2N1,-,-,-,-,63,-
N#Cc1c(N)n(C2CCCCC2)c2nc3ccccc3nc12,-,25,-,-,-,-
COc1ccc(CCNc2nc(C)nc3c2oc2ccccc23)cc1OC,-,-,-,-,.,.
CCn1c(COc2ccccc2OC)nnc1SCC#N,-,-,-,-,-,-
Nc1nc(CSCc2ccccc2)nc(N2CCOCC2)n1,-,-,-,-,-,-
Nn1cc(-c2ccccc2)nc1SCC(=O)N1CCN(S(=O)(=O)c2ccc(Cl)cc2)CC1,-,-,-,-,-,-
CC(C)Cn1c(N)c(C(=O)CSc2ccc3c(c2)OCCO3)c(=O)n(C)c1=O,-,-,-,-,104,-
O=C(Nc1cccc(-c2nc3ccccc3[nH]2)c1)c1cccc(NC(=O)c2ccco2)c1,43,-,-,-,-,-
COc1ccc(N=c2oc3cc(O)ccc3cc2C(=O)NCC2CCCO2)c(OC)c1 (stereo not drawn),-,70,-,19,-,-
CN(C)c1ccc2c(c1)OC(N)=C(C#N)C2c1cccc(F)c1 (stereo not drawn),75,-,-,-,-,-
O=S(=O)(NC1CC1)c1ccc(S(=O)(=O)N2CCCC3(CCCCC3)C2)cc1,29.0,-,-,-,-,-
Cc1nc2sccn2c1-c1csc(NCc2ccccc2)n1,-,-,-,-,112.9,-
Cn1c(=N)c(S(=O)(=O)c2ccccc2)cc2c(=O)n3ccccc3nc21,-,-,-,-,-,-
CC(=O)Nc1ccc(S(=O)(=O)N2CCSC2C(=O)O)cc1 (stereo not drawn),-,-,-,-,.,.
O=C(CCN1CCN(c2ccccc2F)CC1)Nc1ccccc1F,-,-,-,-,-,-
O=S(=O)(c1cccs1)N1CCN(CC(O)COc2cc(Cl)ccc2Cl)CC1 (stereo not drawn),-,-,-,-,66,-
SMILES,HTR1E antagonist,5HT1a ag,5HT1a antag,HTR1E agonist,S1P1 ag pot,S1P3 ag
Cc1cc(C)c(NC(=O)c2cc3c(nc4sccn43)s2)c(C)c1,29,-,-,-,-,-
COc1ccc(-c2nc(C#N)c(NCc3ccc(F)cc3)o2)cc1OC,30,-,-,-,-,-
Cc1ccc(CNC(=O)c2cc3c(=O)n4ccccc4nc3n(Cc3ccco3)c2=N)cc1,-,-,.,-,-,-
CCCCN(CC)Cc1ccc(CNC(=O)Nc2ccc(OC)cc2OC)o1,-,-,-,52,-,-
CCOC(=O)c1cc2c(=O)n3ccccc3nc2n(CCCOC)c1=NC(C)=O,-,23,-,-,.,.
CC(=O)OC1c2ccccc2C(=O)N1Cc1ccccc1Cl (stereo not drawn),-,-,-,-,-,-
CC1CCN(S(=O)(=O)c2ccc(Cl)cc2)CC1,-,-,-,-,-,-
COC(=O)c1sc(NC(=O)Cc2cccs2)nc1C,-,-,-,-,-,-
